According to PubChem BioAssay AID588478 (ICCB-Longwood Screening Facility, Harvard Medical School, 2011):
In all, about 330,000 compounds went through this assay and about 1,100 (0.33%) were called active.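 How the source made its calls: active means mean inhibition over replicate wells above about 20% (limit read from the data); inactive means the rest.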 For the sample, actives were picked, then their nearest neighbours and some compounds at random.

Biological target: Ubiquitin carboxyl-terminal hydrolase isozyme L5 (Homo sapiens) (UniProt Q9Y5K5)
Assay: inhibitors of human UCH37 deubiquitinase, primary screen, biochemical, Ub-AMC cleavage, fluorescence (AID 588478);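 further: 0% = compound-free wells with enzyme and 100% = wells lacking proteasome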
Conditions: purified proteasome/UCH37, Ub-AMC cleavage fluorescence; stronger effect = higher value; concentration not given here
Method in brief: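 assay system = human UCH37 enzyme supplied as purified proteasome complex | amount = proteasome at 0.15 nM in the dispensed enzyme solution | schedule = 30 min compound-proteasome preincubation then 25 min substrate reaction, room temperature | measured by = fluorescence, ex 355 nm, em 460 nm | benchmarks = no-proteasome wells (full inhibition) and compound-free wells (no inhibition)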

Sequence of Ubiquitin carboxyl-terminal hydrolase isozyme L5 (Homo sapiens) (Q9Y5K5 whole entry, looked up): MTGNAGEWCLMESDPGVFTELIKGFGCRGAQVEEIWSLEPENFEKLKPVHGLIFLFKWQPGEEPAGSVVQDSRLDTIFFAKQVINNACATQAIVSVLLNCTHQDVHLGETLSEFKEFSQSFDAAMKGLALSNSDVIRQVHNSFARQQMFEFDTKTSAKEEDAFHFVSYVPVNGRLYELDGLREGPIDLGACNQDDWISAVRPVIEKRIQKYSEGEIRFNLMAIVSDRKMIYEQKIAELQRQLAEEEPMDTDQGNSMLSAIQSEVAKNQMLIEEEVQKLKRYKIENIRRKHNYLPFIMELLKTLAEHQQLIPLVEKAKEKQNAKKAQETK

Compound | inhibition
C=CCN1CC[C@]23c4c5ccc(O)c4O[C@H]2C(=NNC(=O)c2ccccc2)CC[C@@]3(O)[C@H]1C5 | 4.43% (inactive)
O=C(CN1CCN(S(=O)(=O)c2cccc(Cl)c2)CC1)N1CCCCC1 | 5.51% (inactive)
CCC(C)n1c(O)c(/C=N/Nc2nc3c(c(=O)n(C)c(=O)n3C)n2C)c(=O)[nH]c1=S (stereo not given) | 21.4% (active)
COc1ccc(C=NN=C(N)N[N+](=O)[O-])c(OC)c1 | 18.6% (inactive)
Brc1ccc2[nH]cc(C=NN3CCCCC3)c2c1 | 1.15% (inactive)
COc1cc(C(=O)NC2CCN(Cc3ccccc3)CC2)cc(Cl)c1OC(C)C | 4.45% (inactive)
O=C1NC(=O)N(c2ccccc2)C(=O)/C1=C/c1ccc([N+](=O)[O-])s1 | 5.15% (inactive)
COc1cccc(N2C(=O)NC(=O)/C(=C\c3ccc([N+](=O)[O-])s3)C2=O)c1 | 11.5% (inactive)
CN1CCN(N=Cc2c[nH]c3ccccc23)CC1 | 3.94% (inactive)
C#C[C@]1(O)CCC2C3CCC4=CC(=NOCC(=O)NC(C)C(=O)NC(CCSC)C(=O)O)CC[C@]4(C)C3CC[C@@]21C (stereo not given in full) | -1.31% (inactive)
CC1=CC(=Cc2sc3ccccc3[n+]2C)C=C(C)O1 | 20.3% (active)
COc1ccc(N2C(=O)/C(=C/c3ccco3)C(=O)NC2=S)cc1 | 31.7% (active)
Oc1ccc(C=NNP(=S)(c2ccccc2)c2ccccc2)cc1O | 2.56% (inactive)
COc1cccc(C(=O)N2C[C@H]3C[C@@H](C2)c2cccc(=O)n2C3)c1 | 2.34% (inactive)
CC12CCC3C(CCC4CC(=NO)CCC43C)C1CCC2O (stereo not given) | 2.36% (inactive)
Cc1ccccc1/C=C\c1nc(O)c([N+](=O)[O-])c(=O)[nH]1 | 11.3% (inactive)
CNC(=O)Nc1ccc(C(=O)NN=CC23CC[C@@H](O)CC2(O)CC[C@@H]2[C@@H]3CCC3(C)C(C4=CC(=O)OC4)CCC23O)cc1 (stereo not given in full) | 3.8% (inactive)
CCCCCCCCCCCCn1ccc(=N)cc1 | 29.5% (active)
Nc1nonc1C(=O)NN=Cc1ccc([N+](=O)[O-])o1 | 13.2% (inactive)
COC(=O)[C@H](Cc1ccccc1)NC(=O)Nc1ccc(S(N)(=O)=O)cc1 | 2.98% (inactive)
